Measured values as given in ChEMBL document CHEMBL4732199, “Potent and orally bioavailable CDK8 inhibitors: Design, synthesis, structure-activity relationship analysis and biological evaluation” (Eur J Med Chem, 2021).
Active and inactive are the calls of the source. The calls are words filed in the database; no cut-off is given here.

Key:
[1] = target: CDK9/cyclin T1 (Homo sapiens) (UniProt O60563+P50750); test: Inhibition of CDK9/Cyclin T1 (unknown origin) at 1 uM relative to control; assay type: protein-complex assay
Method in brief: (§1)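 Residual activity of each kinase with compound at 1 µM, measured in a contracted radioisotope-based kinase profiling assay and expressed as % kinase activity remaining.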

[2] = Dissociation constant, pKa of the compound by UV spectrometric titration method; assay type: physicochemical
[3] = target: CDK7/Cyclin H/MNAT1 (Homo sapiens) (UniProt P51946+P50613+P51948); test: Inhibition of CDK7/cyclin H/MNAT1 (unknown origin) at 1 uM; assay type: protein-complex assay; method in brief: as §1
[4] = target: Cyclin-dependent kinase 14/Cyclin-Y (Homo sapiens) (UniProt O94921+Q8ND76); test: Inhibition of CDK14/Cyclin Y (unknown origin) at 1 uM; assay type: protein-complex assay; method in brief: as §1
[5] = target: CDK6/cyclin D3 (Homo sapiens) (UniProt P30281+Q00534); test: Inhibition of CDK6/cyclin-D3 (unknown origin) at 1 uM; assay type: protein-complex assay; method in brief: as §1
[6] = Cmax in BALB/c mouse at 10 mg/kg, po measured up to 24 hrs by LC-MS/MS analysis; conditions: in vivo
[7] = Tmax in BALB/c mouse at 2 mg/kg, iv measured up to 24 hrs by LC-MS/MS analysis; conditions: in vivo
[8] = Oral bioavailability in BALB/c mouse at 10 mg/kg measured up to 24 hrs by LC-MS/MS analysis; conditions: in vivo
[9] = target: Cyclin-dependent kinase 1/cyclin B1 (Homo sapiens, UniProt P06493); test: Inhibition of CDK1/cyclin-B (unknown origin); assay type: protein-complex assay
Method in brief: (§2)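 IC50 measured in a contracted radiometric kinase assay with ATP at the experimentally determined Km(ATP) of each kinase. Apparent Ki was derived by Cheng-Prusoff: Ki = IC50/(1+[ATP]/Km(ATP)).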

[10] = target: CDK2/Cyclin A2 (Homo sapiens) (UniProt P24941+P20248); test: Inhibition of CDK2/cyclin-A (unknown origin) at 1 uM; assay type: protein-complex assay; method in brief: as §1
[11] = target: Cyclin-dependent kinase 1/cyclin B1 (Homo sapiens) (UniProt P06493+P14635); test: Inhibition of CDK1/cyclin-B (unknown origin) at 1 uM relative to control; assay type: protein-complex assay; method in brief: as §1
CDK9/cyclin T1 = CDK9/cyclin T1 (Homo sapiens, UniProt P50750); test: Inhibition of CDK9/Cyclin T1 (unknown origin); assay type: protein-complex assay; method in brief: as §2
[12] = target: CDK17/Cyclin-Y (Homo sapiens) (UniProt Q00537+Q8ND76); test: Inhibition of CDK17/Cyclin Y (unknown origin) at 1 uM; assay type: protein-complex assay; method in brief: as §1
[13] = target: Protein kinase C theta type (Homo sapiens, UniProt Q04759); test: Inhibition of human full length PKCtheta at 1 uM using histone H1 as substrate incubated for 40 mins in presence of [gamma-33P]-ATP by scintillation counting method relative to control
Method in brief: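 Single-point screen of residual kinase activity (%) at 1 µM compound. Run as a contract radiometric [γ-33P]-ATP kinase assay, either the KinaseProfiler service or the HotSpot assay. ATP was set at the experimentally determined Km(ATP) of each kinase.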

CDK17/Cyclin-Y (Homo sapiens), sequence (Q00537 whole entry): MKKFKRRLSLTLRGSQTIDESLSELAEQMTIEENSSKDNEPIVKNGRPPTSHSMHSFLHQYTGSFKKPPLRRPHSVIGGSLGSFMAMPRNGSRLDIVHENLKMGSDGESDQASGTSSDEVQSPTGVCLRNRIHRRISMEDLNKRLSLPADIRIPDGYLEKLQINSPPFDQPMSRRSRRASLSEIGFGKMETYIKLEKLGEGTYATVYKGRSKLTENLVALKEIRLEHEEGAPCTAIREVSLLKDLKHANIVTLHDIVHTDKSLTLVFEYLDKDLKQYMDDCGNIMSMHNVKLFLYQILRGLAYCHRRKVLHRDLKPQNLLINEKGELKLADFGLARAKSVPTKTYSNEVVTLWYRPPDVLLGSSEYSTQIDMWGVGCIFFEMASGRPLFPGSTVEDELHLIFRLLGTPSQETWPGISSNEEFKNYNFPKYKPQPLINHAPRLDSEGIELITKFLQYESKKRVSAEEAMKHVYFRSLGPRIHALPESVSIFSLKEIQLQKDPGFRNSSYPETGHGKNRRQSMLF
CDK17/Cyclin-Y (Homo sapiens), sequence (Q8ND76 2-341 partner limits assumed): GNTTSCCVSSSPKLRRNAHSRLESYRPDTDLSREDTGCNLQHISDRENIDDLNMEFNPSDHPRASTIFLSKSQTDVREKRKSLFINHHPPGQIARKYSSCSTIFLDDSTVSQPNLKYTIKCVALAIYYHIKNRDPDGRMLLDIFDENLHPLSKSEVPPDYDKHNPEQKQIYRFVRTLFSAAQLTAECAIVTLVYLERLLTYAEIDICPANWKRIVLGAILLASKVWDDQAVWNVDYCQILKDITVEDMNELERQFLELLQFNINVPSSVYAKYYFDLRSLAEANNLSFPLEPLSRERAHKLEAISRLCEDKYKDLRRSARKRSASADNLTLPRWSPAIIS
Cyclin-dependent kinase 1/cyclin B1 (Homo sapiens), sequence (P06493 whole entry, looked up): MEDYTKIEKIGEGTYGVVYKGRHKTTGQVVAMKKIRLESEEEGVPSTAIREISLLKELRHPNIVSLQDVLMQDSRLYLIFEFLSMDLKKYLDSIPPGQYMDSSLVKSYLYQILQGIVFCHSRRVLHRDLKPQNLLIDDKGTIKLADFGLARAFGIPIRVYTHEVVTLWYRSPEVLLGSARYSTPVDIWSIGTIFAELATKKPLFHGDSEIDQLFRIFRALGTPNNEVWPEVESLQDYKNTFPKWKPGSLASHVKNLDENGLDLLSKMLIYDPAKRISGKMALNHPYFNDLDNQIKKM
Cyclin-dependent kinase 1/cyclin B1 (Homo sapiens), sequence (P14635 whole entry, looked up): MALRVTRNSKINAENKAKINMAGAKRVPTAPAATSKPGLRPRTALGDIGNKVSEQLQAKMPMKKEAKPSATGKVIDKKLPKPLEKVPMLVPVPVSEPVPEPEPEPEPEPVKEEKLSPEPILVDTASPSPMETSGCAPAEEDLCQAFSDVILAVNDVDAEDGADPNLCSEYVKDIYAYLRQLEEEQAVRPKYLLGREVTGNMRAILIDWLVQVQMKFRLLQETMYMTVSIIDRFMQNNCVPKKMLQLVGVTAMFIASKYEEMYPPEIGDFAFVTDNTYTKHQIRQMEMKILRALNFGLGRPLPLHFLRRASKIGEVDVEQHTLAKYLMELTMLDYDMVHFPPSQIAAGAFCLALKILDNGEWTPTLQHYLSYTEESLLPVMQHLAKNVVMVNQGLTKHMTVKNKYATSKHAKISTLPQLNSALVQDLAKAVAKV
Cyclin-dependent kinase 1/cyclin B1, sequence (P06493 whole entry): as the sequence (P06493 whole entry, looked up) above
Cyclin-dependent kinase 1/cyclin B1, sequence (P14635 whole entry, further chain): as the sequence (P14635 whole entry, looked up) above
CDK9/cyclin T1, sequence (O60563 whole entry): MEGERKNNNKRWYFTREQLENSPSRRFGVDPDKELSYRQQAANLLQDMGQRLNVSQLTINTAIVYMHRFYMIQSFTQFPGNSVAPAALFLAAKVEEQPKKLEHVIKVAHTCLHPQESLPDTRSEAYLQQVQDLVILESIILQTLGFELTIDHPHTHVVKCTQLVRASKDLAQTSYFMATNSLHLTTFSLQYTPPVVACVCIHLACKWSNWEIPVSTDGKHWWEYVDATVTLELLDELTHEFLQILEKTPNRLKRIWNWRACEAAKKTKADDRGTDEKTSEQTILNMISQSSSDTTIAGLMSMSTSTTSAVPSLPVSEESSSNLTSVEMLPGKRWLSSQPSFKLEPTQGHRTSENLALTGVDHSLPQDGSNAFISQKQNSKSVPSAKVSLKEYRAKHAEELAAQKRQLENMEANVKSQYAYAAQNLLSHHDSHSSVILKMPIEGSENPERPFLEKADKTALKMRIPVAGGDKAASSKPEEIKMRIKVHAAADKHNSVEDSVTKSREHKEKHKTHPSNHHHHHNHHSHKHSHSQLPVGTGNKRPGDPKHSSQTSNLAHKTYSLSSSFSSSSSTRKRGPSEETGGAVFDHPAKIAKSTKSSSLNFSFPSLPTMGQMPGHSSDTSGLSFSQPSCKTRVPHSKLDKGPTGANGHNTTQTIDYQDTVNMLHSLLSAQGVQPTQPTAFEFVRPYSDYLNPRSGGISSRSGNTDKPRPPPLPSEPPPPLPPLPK
CDK9/cyclin T1, sequence (P50750 whole entry): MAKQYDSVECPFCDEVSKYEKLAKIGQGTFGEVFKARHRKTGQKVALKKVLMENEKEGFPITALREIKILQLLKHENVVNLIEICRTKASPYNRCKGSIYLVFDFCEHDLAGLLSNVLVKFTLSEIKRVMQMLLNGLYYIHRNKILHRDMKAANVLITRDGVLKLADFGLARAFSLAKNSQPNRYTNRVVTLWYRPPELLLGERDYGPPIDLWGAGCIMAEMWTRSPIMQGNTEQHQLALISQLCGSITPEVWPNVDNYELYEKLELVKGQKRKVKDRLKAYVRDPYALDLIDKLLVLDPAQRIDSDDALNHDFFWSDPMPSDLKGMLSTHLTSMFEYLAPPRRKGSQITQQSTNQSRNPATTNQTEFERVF
Protein kinase C theta type, sequence (Q04759 whole entry, looked up): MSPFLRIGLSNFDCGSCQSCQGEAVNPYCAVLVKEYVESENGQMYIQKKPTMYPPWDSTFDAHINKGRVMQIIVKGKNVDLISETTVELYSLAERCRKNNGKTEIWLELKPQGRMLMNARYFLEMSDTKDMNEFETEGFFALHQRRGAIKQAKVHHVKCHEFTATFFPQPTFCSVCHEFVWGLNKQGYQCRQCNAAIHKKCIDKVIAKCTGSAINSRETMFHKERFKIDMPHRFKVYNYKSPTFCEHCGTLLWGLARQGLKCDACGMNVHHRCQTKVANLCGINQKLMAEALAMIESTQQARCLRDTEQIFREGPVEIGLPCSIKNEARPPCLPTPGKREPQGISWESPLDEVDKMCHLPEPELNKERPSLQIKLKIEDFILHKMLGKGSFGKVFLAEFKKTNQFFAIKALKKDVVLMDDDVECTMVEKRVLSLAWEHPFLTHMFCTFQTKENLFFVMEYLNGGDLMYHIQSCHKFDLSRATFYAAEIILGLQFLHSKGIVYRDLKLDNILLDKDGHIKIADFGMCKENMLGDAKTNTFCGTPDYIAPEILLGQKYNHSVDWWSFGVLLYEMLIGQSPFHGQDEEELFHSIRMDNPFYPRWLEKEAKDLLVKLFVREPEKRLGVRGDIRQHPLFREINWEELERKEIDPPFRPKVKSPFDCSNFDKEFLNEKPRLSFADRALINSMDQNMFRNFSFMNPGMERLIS

O=C1NCCC12CCN(c1c(Cl)cncc1-c1cc3ccccc3o1)CC2
inhibition [1]: > 50%
pKa [2]: 4.9
inhibition [3]: inactive
inhibition [4]: inactive
inhibition [5]: inactive
Cmax [6]: 5.01 µM
Tmax [7]: 2.4 min
bioavailability [8]: 33%
Ki [9]: 1890 nM
inhibition [10]: inactive
inhibition [11]: > 50%
Ki (CDK9/cyclin T1): 1770 nM
inhibition [12]: inactive
inhibition [13]: > 50%
